For one compound, Activity, fold change (FC) and inhibition results are on record in ChEMBL document CHEMBL4602720, “Degradation versus Inhibition: Development of Proteolysis-Targeting Chimeras for Overcoming Statin-Induced Compensatory Upregulation of 3-Hydroxy-3-methylglutaryl Coenzyme A Reductase” (J Med Chem, 2020).

Assay [1] addresses T1, Protein cereblon/3-hydroxy-3-methylglutaryl-coenzyme A reductase (Cricetulus griseus) (UniProt P00347+G3H338). Kind of assay: Protac activity at CRBN/HMGCR in 5'-GGAAGUCGAAGACCAAGAU-3' siRNA transfected in Insig-1/Insig-2 deficient Chinese hamster SRD15 cells assessed as induction of HMGCR degradation at after 16 hrs by immunoblotting analysis. Put shortly: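 SRD15 cells (Insig-1/Insig-2-deficient CHO-7) in Medium A with 5% FBS at 37 °C, 5% CO2; transfected with negative-control or Crbn-targeting siRNA duplexes for 48 h, then given 1 μM degrader for 16 h. HMGCR by SDS-PAGE immunoblot of RIPA lysates. Knockdown efficiency checked by qRT-PCR against hamster GAPDH, comparative CT method. n = 3 independent experiments.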
Target sequence in this assay (G3H338 1-445 partner): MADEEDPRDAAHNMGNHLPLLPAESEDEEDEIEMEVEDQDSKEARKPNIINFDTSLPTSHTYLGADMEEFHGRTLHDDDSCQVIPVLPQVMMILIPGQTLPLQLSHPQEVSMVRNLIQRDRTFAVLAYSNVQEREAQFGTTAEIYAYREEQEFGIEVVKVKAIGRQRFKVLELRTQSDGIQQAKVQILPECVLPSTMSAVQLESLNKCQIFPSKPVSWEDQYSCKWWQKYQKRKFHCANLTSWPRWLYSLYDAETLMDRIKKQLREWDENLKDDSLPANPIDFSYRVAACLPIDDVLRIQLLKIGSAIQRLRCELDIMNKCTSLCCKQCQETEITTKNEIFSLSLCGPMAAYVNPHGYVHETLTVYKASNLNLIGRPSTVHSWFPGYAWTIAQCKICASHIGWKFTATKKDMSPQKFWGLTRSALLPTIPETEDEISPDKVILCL
Target sequence in this assay (P00347 whole entry): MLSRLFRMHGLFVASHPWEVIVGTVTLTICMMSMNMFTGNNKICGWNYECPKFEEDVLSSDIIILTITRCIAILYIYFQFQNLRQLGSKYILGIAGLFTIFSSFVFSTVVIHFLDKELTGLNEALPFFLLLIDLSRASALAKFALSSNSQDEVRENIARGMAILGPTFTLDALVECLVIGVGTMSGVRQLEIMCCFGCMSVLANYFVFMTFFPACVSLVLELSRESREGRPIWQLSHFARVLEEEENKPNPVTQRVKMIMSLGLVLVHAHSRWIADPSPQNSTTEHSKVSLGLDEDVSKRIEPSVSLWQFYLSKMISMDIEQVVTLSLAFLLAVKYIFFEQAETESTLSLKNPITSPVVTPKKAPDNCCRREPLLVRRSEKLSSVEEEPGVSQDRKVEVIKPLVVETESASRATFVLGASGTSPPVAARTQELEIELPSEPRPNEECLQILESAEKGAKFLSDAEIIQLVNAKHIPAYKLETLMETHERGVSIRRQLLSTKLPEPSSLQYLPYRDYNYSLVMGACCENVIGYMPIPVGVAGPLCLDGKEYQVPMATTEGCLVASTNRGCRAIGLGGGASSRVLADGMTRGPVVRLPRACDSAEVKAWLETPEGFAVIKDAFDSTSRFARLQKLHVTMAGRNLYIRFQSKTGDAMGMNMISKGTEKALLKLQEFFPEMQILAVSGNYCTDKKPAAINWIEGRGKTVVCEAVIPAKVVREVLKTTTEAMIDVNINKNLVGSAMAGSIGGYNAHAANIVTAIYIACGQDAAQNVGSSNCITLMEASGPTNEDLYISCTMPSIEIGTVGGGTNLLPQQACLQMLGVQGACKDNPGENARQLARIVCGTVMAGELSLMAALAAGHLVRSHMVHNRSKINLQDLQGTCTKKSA

In assay [2] the target is T1, Protein cereblon/3-hydroxy-3-methylglutaryl-coenzyme A reductase (Cricetulus griseus). Kind of assay: Protac activity at CRBN/HMGCR in Insig-1/Insig-2 deficient Chinese hamster SRD15 cells assessed as HMGCR level at 3 uM after 16 hrs by immunoblotting analysis (reference value: 1). Put shortly: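 Dose-response in SRD15 cells in Medium A with 5% FBS, 16 h treatment, DMSO final 0.1% or lower. RIPA lysates immunoblotted for HMGCR. HMGCR densitometry normalized to actin, with the DMSO group set to 1. Three repeats. DC50 is taken from a dose-response fit of the semi-quantitative blots, mean of 3 independent experiments.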
On the technique in general: In western blotting, separated proteins are transferred to a membrane and probed.

The target is the same in assay [3]. Kind of assay: Protac activity at CRBN/HMGCR in Insig-1/Insig-2 deficient Chinese hamster SRD15 cells assessed as HMGCR level at 1 uM after 16 hrs in presence of 0.1 uM atorvastatin by immunoblotting analysis (reference value: 1).
Target sequence in this assay (G3H338 1-445 partner): as the sequence (G3H338 1-445 partner) above
Target sequence in this assay (P00347 whole entry): as the sequence (P00347 whole entry) above
The target is the same in assay [4]. Kind of assay: Protac activity at CRBN/HMGCR in Insig-1/Insig-2 deficient Chinese hamster SRD15 cells assessed as HMGCR level at 1 uM after 16 hrs in presence of 0.1 uM pomalidomide by immunoblotting analysis (reference value: 1).
Target sequence in this assay (G3H338 1-445 partner): as the sequence (G3H338 1-445 partner) above
Target sequence in this assay (P00347 whole entry): as the sequence (P00347 whole entry) above
For assay [5], the system named is Huh-7. Briefly: Inhibition of cholesterol biosynthesis in human HuH7 cells preincubated for 14 hrs and followed by addition of 14C-acetate and measured after 2 hrs by TL method. Format: functional, cell-based. In a few lines: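 Sterol-depleted Huh7 cells (Medium B plus 5% lipoprotein-deficient serum) treated at varying concentrations for 14 h, pulse-labelled with ¹⁴C-acetate 1 μCi/μL for 2 h, washed, lysed in 0.1 M NaOH; lipids separated by TLC, ¹⁴C-cholesterol read by phosphorimager, DMSO set to 1.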

Assay [6] deals with T2, Protein cereblon/3-hydroxy-3-methylglutaryl-coenzyme A reductase (Homo sapiens) (UniProt P04035+Q96SW2). Kind of assay: Protac activity at human Flag-tagged CRBN/Myc-tagged HMGCR expressed in HEK293T cells assessed as induction of HMGCR immunoprecipitation 1 uM preincubated for 16 hrs followed by atorvastatin addition addition and measured after 5 hrs in presence of MG132 by Western blot analysis. Format: cell-based. The note with it: HEK-293T.
T2 sequence (P04035 whole entry, looked up): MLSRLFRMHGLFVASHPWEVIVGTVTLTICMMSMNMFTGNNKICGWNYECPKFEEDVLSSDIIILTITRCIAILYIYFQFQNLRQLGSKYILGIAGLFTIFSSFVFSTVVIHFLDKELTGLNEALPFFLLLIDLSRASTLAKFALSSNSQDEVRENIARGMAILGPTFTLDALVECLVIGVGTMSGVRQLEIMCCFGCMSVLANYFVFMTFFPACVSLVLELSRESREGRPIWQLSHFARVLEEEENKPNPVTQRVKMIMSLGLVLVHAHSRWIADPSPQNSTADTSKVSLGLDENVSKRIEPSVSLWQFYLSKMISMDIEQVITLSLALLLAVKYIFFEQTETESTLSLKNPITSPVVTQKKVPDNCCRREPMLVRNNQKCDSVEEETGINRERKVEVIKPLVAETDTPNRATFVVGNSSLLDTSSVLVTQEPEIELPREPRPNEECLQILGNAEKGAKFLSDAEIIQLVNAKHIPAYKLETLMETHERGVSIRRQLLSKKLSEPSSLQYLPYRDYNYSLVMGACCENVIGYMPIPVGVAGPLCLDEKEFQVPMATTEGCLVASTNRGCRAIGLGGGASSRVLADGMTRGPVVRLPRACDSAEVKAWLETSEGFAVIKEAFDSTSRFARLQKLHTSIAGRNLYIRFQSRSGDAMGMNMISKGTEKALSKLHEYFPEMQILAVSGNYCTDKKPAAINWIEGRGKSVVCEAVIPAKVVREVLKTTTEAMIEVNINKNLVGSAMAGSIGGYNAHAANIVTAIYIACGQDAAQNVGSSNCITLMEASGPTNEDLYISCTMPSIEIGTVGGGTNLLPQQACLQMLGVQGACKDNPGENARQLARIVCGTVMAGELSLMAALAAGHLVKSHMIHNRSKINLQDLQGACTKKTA
T2 sequence (Q96SW2 whole entry, looked up): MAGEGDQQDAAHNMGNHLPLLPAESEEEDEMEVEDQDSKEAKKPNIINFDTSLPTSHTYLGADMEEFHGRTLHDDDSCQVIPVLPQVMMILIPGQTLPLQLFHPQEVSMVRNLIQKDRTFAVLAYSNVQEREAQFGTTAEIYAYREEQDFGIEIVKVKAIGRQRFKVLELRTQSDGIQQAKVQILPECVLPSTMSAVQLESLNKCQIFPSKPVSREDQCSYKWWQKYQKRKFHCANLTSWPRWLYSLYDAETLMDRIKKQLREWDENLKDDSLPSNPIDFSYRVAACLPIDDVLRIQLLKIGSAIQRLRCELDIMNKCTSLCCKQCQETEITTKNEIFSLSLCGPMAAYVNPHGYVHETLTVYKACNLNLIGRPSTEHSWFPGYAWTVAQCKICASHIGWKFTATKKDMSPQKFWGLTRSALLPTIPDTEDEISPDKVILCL

Assay [7] addresses T2, Protein cereblon/3-hydroxy-3-methylglutaryl-coenzyme A reductase (Homo sapiens). Kind of assay: Protac activity at human Flag-tagged CRBN/T7-tagged HMGCR expressed in Chinese hamster SRD15 cells transfected with HA-tagged ubiquitin assessed as increase in HMGCR immunoprecipitation 1 uM incubated for 16 hrs followed by atorvastatin addition addition and measured after 5 hrs in presence of MG132 by Western blot analysis. The format is cell-based.

In assay [8] the target is T1, Protein cereblon/3-hydroxy-3-methylglutaryl-coenzyme A reductase (Cricetulus griseus). Briefly: Protac activity at CRBN/HMGCR in Insig-1/Insig-2 deficient Chinese hamster SRD15 cells assessed as induction of HMGCR degradation at 1 uM preincubated for 16 hrs followed by addition of neddylation inhibitor MLN4924 and further incubated for 3 hrs by Western blot analysis. Put shortly: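 SRD15 cells treated with 1 μM degrader for 16 h, then for 3 h with 10 μM MG132 or with MLN-4924 at the indicated concentrations. HMGCR by immunoblot.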
Target sequence in this assay (G3H338 1-445 partner): as the sequence (G3H338 1-445 partner) above
Target sequence in this assay (P00347 whole entry): as the sequence (P00347 whole entry) above

Assay [9] shares this target. Briefly: Protac activity at human Flag-tagged CRBN YW/AA mutant /T7-tagged HMGCR transfected in Insig-1/Insig-2 deficient Chinese hamster SRD15 cells assessed as induction of HMGCR degradation at 0.01 to 1 uM after 16 hrs by immunoblotting analysis.
For assay [10] the target is unchanged. Briefly: Protac activity at CRBN/HMGCR in Insig-1/Insig-2 deficient Chinese hamster SRD15 cells assessed as HMGCR level at 1 uM after 16 hrs in presence of 10 uM pomalidomide by immunoblotting analysis (reference value: 1).
Target sequence in this assay (G3H338 1-445 partner): as the sequence (G3H338 1-445 partner) above
Target sequence in this assay (P00347 whole entry): as the sequence (P00347 whole entry) above
Assay [11] addresses T2, Protein cereblon/3-hydroxy-3-methylglutaryl-coenzyme A reductase (Homo sapiens). Kind of assay: Protac activity at human Flag-tagged CRBN/Myc-tagged HMGCR expressed in HEK293T cells assessed as induction of HMGCR immunoprecipitation at 1 uM preincubated for 16 hrs followed by MG132 addition addition and measured after 5 hrs in presence of MG132 by Western blot analysis. The format is cell-based. The note with it: HEK-293T.

Assay [12] shares this target. Briefly: Protac activity at human Flag-tagged CRBN/T7-tagged HMGCR expressed in Chinese hamster SRD15 cells transfected with HA-tagged ubiquitin assessed as increase in HMGCR immunoprecipitation 1 uM preincubated for 16 hrs followed by MG132 addition addition and measured after 5 hrs by Western blot analysis. The format is cell-based.
In assay [13] the target is T1, Protein cereblon/3-hydroxy-3-methylglutaryl-coenzyme A reductase (Cricetulus griseus). Kind of assay: Protac activity at CRBN/HMGCR in Insig-1/Insig-2 deficient Chinese hamster SRD15 cells assessed as increase in ubiquitination level of HMGCR at 1 uM incubated for 4 hrs in presence of MG132 by Western blot analysis. Put shortly: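 SRD15 cells given DMSO or 1 μM degrader together with 10 μM MG132 for 4 h. Lysates probed by immunoblot with P4D1 anti-ubiquitin antibody for high-molecular-weight HMGCR smears.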

Active and inactive are the calls of the source. No cut-off for these calls is given here.

For the compound `CC(C)c1c(C(=O)Nc2ccccc2)c(-c2cccc(OCCCc3cn(CCOCCOCCOCCOCCNc4cccc5c4C(=O)N(C4CCC(=O)NC4=O)C5=O)nn3)c2)c(-c2ccc(F)cc2)n1CC[C@@H](O)C[C@@H](O)CC(=O)O` (stereo partly drawn), the result in assay [1], in [6], in assay [7], in assay [8] and in [9] was inactive. The fold change (FC) in [2] turned out to be 0.3; in assay [3], 0.9; in assay [4] it was 0.4; in [10] it was 1. The inhibition result in assay [5] was “Active”. Also, the outcome in assay [11], in assay [12] and in [13] was Active.
